# Source: PubChem
# Hits are enriched below; roughly 12% of the tested compounds scored in any of these assays.
# L major viab: Leishmania major promastigote growth inhibition. hit rate 9% among 200,000. Leishmania major promastigotes, resazurin fluorescence viability. AID 1063. inhibition, % at 10 µM; in the data active means inhibition above about 50%;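 further: promastigotes grown with compound for 44 hours at 28 °C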
# ROMK mod: human ROMK K+ channel modulation, primary screen; P48048; Tet-inducible ROMK, thallium flux fluorescence; actives lie on both sides; B-score at 10 µM; hit rate 2% among 130,000; AID 1918;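 active means signal ratio slope over the read window, or its plate-corrected B-score, at least 3 SD from the plate mean, either direction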;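 further: B-score of the F/F0 ratio slope over 7 to 12 s after thallium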
# WT yeast gro inh: growth inhibition of WT yeast, mitochondrial fusion screen; mitochondrial fusion phenotypic screen, WT strain; inhibition, % at 10 µM; hit rate 2.1% among 190,000; AID 1362; in the data active means inhibition above about 58%; tested in S. cerevisiae
# Diaph act CS: activates diaphorase or chemically reduces, flagging diaphorase assay artifacts. Diaphorase/resazurin coupled assay, resorufin fluorescence, 16 min; hits give high values; 1 = vehicle wells, 0 = NADH-free wells. activation factor at 20 µM. hit rate 0.005% among 190,000;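 active means diaphorase activity raised at least twofold by the compound at 20 µM; inactive means activation factor below 2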
#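 Material: bacterial diaphorase enzyme (C. kluyveri); amount: enzyme 0.07 U/mL final; reagent: NADH substrate 0.114 mM plus resazurin dye 0.1 mM, final; doses: single compound dose of 20 µM, 1% DMSO final; timing: 16 min enzyme reaction, ambient temperature; measured by: fluorescence of resorufin, 544 nm excitation, 590 nm emission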
# Diaphorase inh: diaphorase inhibition or chemical oxidation counter-screen; diaphorase resazurin-to-resorufin fluorescence, NADH, 16 min; bacterial (C. kluyveri) enzyme, not human; inhibition, % at 20 µM; hit rate 0.69% among 190,000; AID 1217;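 active means primary screen inhibition at 20 µM above a set limit, cut at about 50% in these data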;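 further: plate controls were DMSO with full reaction for no effect and wells lacking NADH for full effect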
#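 Benchmarks: positive control wells lacking NADH, neutral wells with DMSO only. System: bacterial diaphorase enzyme (C. kluyveri). Input: 0.14 U/mL diaphorase, enzyme working solution. Detection: resorufin fluorescence, excitation 544 nm, emission 590 nm. Times: 16-min room-temperature incubation before reading.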
# Cl transport mod: KCC2 (human) Cl- transport modulation; KCC2 cells, thallium flux FluoZin-2 fluorescence; hit rate 2.2% among 190,000; AID 1456; B-score of Tl+ flux slope (higher = more flux/activation; lower = inhibition) at 10 µM;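 active means thallium flux slope and its plate-corrected score both differing from the plate sample mean at a set confidence after two filtering rounds, in either direction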;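 further: slope of fluorescence scaled to starting intensity during 10 to 20 s after thallium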
# Target sequence (Q9H2X9 whole entry, looked up): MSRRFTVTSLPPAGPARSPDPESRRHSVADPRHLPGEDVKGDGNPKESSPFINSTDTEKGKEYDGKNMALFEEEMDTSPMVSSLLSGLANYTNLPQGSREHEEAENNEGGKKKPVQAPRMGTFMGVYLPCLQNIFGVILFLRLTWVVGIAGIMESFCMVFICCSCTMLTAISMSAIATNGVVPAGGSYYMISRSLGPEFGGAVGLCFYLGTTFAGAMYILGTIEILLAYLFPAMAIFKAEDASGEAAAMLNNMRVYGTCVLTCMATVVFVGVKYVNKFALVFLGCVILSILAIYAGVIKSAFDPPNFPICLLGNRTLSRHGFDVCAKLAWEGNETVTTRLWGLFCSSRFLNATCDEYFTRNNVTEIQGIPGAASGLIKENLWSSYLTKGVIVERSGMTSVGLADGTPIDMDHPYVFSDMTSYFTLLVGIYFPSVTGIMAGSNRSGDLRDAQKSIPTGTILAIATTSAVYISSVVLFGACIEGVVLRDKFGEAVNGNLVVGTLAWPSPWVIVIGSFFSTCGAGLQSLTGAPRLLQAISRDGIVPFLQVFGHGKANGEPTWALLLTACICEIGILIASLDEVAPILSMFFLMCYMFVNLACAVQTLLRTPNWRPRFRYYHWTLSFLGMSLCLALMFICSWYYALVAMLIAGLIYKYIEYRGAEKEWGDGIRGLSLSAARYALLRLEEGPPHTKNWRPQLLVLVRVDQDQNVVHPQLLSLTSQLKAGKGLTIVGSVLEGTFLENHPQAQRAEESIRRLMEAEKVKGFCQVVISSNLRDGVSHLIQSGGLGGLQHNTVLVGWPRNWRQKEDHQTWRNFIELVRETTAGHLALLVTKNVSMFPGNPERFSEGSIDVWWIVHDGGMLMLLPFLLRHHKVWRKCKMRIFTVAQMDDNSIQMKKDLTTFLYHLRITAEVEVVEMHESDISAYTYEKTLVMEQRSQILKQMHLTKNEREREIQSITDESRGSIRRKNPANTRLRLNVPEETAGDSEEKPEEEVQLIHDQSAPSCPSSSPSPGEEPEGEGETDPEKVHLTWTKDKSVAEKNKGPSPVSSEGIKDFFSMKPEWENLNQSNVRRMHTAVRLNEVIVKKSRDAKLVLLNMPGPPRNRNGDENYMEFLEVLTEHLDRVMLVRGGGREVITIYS
# Active calls of the source: *; x = no result shown.
SMILES,L major viab,ROMK mod,WT yeast gro inh,Diaph act CS,Diaphorase inh,Cl transport mod
Cc1ccsc1C(=O)OCc1csc(-c2ccccc2)n1,5,-0.0029,67*,0.9,6,-0.55
COC(=O)c1ccc(Oc2nc(C)cc(Oc3ccccc3)n2)cc1,95*,-1.3,12,0.8,18,0.28
CCOc1cc(S(=O)(=O)NCc2ccccc2)c(OCC)cc1-n1cnnn1,-2,x,x,x,x,1.2
O=c1cc(O)c2sc(Nc3ccc(F)cc3)nc2[nH]1,-4,0.0036,-9,0.2,78*,0.03
CC(O)CNC(=O)C1CCN(Cc2ccc(OCc3ccccc3)cc2)CC1 (stereo not given),91*,-0.35,-3,0.8,18,-0.56
CCOC(=O)C(C)Oc1ccc(=O)n(-c2ccccc2)n1 (stereo not given),-5,x,4,1,5,-0.34
CCCCOC(=O)c1ccc(NC(=S)NC(=O)c2c(Cl)cnn2C)cc1,-5,x,9,0.8,20,28*
CCOC(=O)CN(C(=O)CSc1nnc(Cc2ccccc2)n1-c1ccc(C)cc1)c1ccccc1,99*,x,7,0.8,22,x
Cc1ccc(-n2nnnc2CN2CCCCC2)cc1,0,-0.75,-4,1,4,-0.0086
Cc1ccc(Cn2ccc(NC(=O)c3cc(-c4ccc(Cl)cc4)on3)n2)cc1,57*,1,-18,1,1,x
Cc1sc2nc(-c3ccccc3)oc(=O)c2c1C,-2,0.62,2,1,4,1.1
CCOC(=O)c1cnc(-c2ccccc2)nc1N1CC(C)OC(C)C1 (stereo not given),11,0.38,12,1.1,-8,-0.47
CN(C)C(=O)c1cn(-c2ccccc2)nc1-c1cccs1,54*,-0.15,5,0.9,7,1.2
O=C(Nc1cnn(Cc2ccc(F)cc2)c1)c1cc(-c2ccco2)on1,69*,-0.87,36,1,2,-0.11
CC(Nc1[nH]c(=O)n(C)c(=O)c1N=O)c1ccccc1 (stereo not given),-1,-0.66,-2,1,0,-2.4
COc1ccc(C(=O)c2ccccc2)cc1,-2,-0.068,-3,1,0,0.62
O=C(CNC(=O)c1ccc(N2C(=O)c3ccccc3C2=O)cc1)OCC(=O)c1ccccc1,62*,0.48,-1,1.1,-6,0.2
O=C1c2ccccc2C(=O)N1/N=C/c1ccc(Oc2ccc([N+](=O)[O-])cn2)cc1,-4,-0.74,2,1.2,-24,-0.047
CC1CCC(N2CCN(S(C)(=O)=O)CC2)CC1 (stereo not given),89*,1.4,2,0.8,25,x
Cc1cc(=O)[nH]c(NN=C2C3CC4CC(C3)CC2C4)n1,x,x,x,x,x,-1.2
O=NN(CCc1ccncc1)c1ccc(OCc2ccccc2)cc1,86*,-2.4,-36,1.2,-24,-2.6
CCC(=O)Nc1nnc(-c2ccco2)o1,0,x,6,0.9,12,1.7
COc1ccc(-n2nc([N+](=O)[O-])c(=NCCc3ccccc3)n2O)cc1,96*,-0.13,5,0.9,12,-0.43
O=C1C=C(NCCN2CCOCC2)C(=O)c2cnccc21,99*,-0.28,4,0.8,23,-0.29
O=C(O)CSC1=NC(=Nc2ccc(Cl)cc2)C2(CCCCC2)N1c1cccc(C(=O)O)c1,46,x,-3,0.8,20,-0.16
SMILES,L major viab,ROMK mod,WT yeast gro inh,Diaph act CS,Diaphorase inh,Cl transport mod
CS(=O)(=O)N(CC(=O)Nc1ccccc1Cl)c1ccc(Cl)cc1,5,-0.21,-6,0.8,18,-0.029
Cc1ccc(S(=O)(=O)N2CCOCC2)cc1NC(=O)CSc1nnc2cc(C)c3ccccc3n12,3,x,-17,0.5,54*,-3.6
CC(COc1ccccc1)N1CCC(CO)(Cc2ccccc2)CC1 (stereo not given),60*,-0.32,5,0.9,7,-0.91
O=C(NC1CCN(Cc2ccccc2)CC1)c1ccc(S(=O)(=O)NCc2ccco2)cc1,78*,-0.054,-13,0.9,5,-0.67
CCOC(=O)c1ccc(NC(=S)N(CCCN2CCN(CC)CC2)Cc2ccco2)cc1,20,-0.44,0,1.1,-10,0.45
CC[C@H](C)[C@@H](NC(=O)O[C@@H]1C(=O)c2cc(OC)ccc2O[C@H]1c1ccc(OC)c(Br)c1)C(=O)OC,4,1.6,16,0.8,20,1.5
COc1ccc(-c2nn(-c3ccccc3)cc2C(=O)NC(=S)Nc2cc(Cl)ccc2Cl)cc1,x,x,x,x,x,1.2
CNC(=O)COC(=O)c1ccc(Cl)c(S(=O)(=O)N2CCCC2)c1,-4,1.2,2,1,-2,0.75
O=c1nccc(Nc2ccccc2)[nH]1,x,x,x,x,x,0.088
Cc1c(N=c2scc(-c3ccccc3)n2C)c(=O)n(-c2ccccc2)n1C,27,-0.15,2,0.9,6,-0.15
O=C(CSc1nc(O)cc(=O)[nH]1)Nc1ccc2c(c1)CCC2,-3,0.38,12,0.9,15,x
Cc1ccccc1Nc1scc(-c2ccc(Cl)cc2)[n+]1-c1ccccc1C,35,-0.02,59*,0.9,9,-0.41
CC1Cc2ccccc2N1C(=O)C1CCCN(S(=O)(=O)c2cccc3nsnc23)C1 (stereo not given),46,-3.1*,17,0.8,19,-0.11
CC(C)Cc1nnc(NC(=O)CSc2nc(O)c(-c3ccccc3)c(=O)[nH]2)s1,-11,0.36,10,0.9,11,-0.18
COc1ccc(OC2C(=O)N(Cc3ccc4c(c3)OCO4)C2c2sccc2C)cc1 (stereo not given),92*,x,0,0.7,25,-1.2
O=C(CCc1nc2ccccc2c(=O)[nH]1)OCCOc1ccc(Cl)cc1,-3,-0.15,-16,0.9,11,-0.29
O=c1c2oc3ccccc3c2[nH]c(=S)n1-c1ccccc1,-2,x,-9,0.3,66*,-1.8
CCC(C)C(NC(=O)c1ccccc1NC(=O)c1ccccc1)C(=O)N1CCOCC1 (stereo not given),53*,x,9,0.9,11,0.96
S=C(Nc1ccc(Cl)c(Cl)c1)NC1CCN(Cc2ccccc2)CC1,95*,x,74*,0.9,9,-2.1
CCCCN(C)C(=S)Nc1ccc2nc(N3CCN(CC)CC3)cc(C)c2c1,42,-0.3,23,1.1,-10,0.46
OC(CN1CCN(Cc2ccccc2)CC1)Cn1c2ccccc2c2ccccc21 (stereo not given),81*,-1.6,43,0.9,8,0.2
OC(CNCc1ccc2c(c1)OCO2)COc1ccc(F)cc1 (stereo not given),x,-1.1,x,x,x,-0.22
Cc1ccc(C)c(NC(=S)NC(NC(=O)OCc2ccccc2)C(Cl)(Cl)Cl)c1 (stereo not given),58*,x,-9,1,3,-0.36
Cc1ccc(C)c2[nH]c(=O)c(CN(CCN3CCOCC3)Cc3nnnn3CC3CCCO3)cc12 (stereo not given),6,x,-7,0.9,7,1.2
CC1C(=O)CCN(C(C)(C)C)C1C (stereo not given),1,x,9,0.9,12,0.22
CC[C@@H]1CC=C[C@H]2[C@H]1C(=O)N(Cc1ccccc1)[C@H]2c1cc(C)ccc1F,x,x,x,x,x,-0.69
CCOc1cc(/C=C(\C#N)C(=O)NCC2CCCO2)ccc1OCC(N)=O (stereo not given),3,0.47,0,0.9,7,0.079
CN(C)C(=O)CSc1cccc2cccnc12,100*,x,33,0.9,11,8.1*
